# Screening data deposited in PubChem by Broad Institute.
# Many of the other results were omitted from the sample, so hits are more common in it than they were.
# T cruzi growth-1: T. cruzi proliferation inhibition. T. cruzi beta-gal in NIH3T3, GalScreen luminescence, 90 h. inhibition, % at 8.34 µM. hit rate 5.9% among 77,000. AID 624255;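 active = mean inhibition above about 93%, with at least 55% of replicates each passing it, limit read from the data, passing the limit was not always enough; inconclusive = only one of those two conditions holds; inactive = neither condition holds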
# IDH1 R132H inh: IDH1 R132H (human) inhibition | O75874 | IDH1 R132H reductase, diaphorase/resazurin fluorescence, 60 min | inhibition, % at 10 µM | hit rate 0.18% among 70,000 | AID 624101; in the data active = inhibition above about 34%; inconclusive = no clear call, values can overlap the other calls; inactive = below about 11%;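 note: 0% = DMSO and 100% = no enzyme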
# Target sequence (O75874 whole entry R132H): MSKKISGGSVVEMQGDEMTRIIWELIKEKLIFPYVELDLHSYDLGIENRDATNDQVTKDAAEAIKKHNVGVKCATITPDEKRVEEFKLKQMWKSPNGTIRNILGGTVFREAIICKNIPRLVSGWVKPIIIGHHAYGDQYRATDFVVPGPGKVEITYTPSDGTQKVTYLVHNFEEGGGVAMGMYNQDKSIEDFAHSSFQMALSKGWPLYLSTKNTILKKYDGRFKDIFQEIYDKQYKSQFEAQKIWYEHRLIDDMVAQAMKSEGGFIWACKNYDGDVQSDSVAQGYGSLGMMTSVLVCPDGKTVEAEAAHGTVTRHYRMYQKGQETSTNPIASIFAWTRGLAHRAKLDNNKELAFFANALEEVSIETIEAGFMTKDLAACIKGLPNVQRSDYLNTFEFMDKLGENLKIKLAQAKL
# GASC1 inh: inhibitors of human demethylase GASC-1 KDM4C; Q9H3R0; GST-KDM4C 2-372, H3K9me3 peptide, LANCE TR-FRET; inhibition, % at 12.5 µM; hit rate 0.15% among 96,000; AID 720574;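 active = mean replicate inhibition above about 25%, with at least 55% of replicates also reaching it, limit read from the data, passing the limit was not always enough; inconclusive = only one of those two conditions met; inactive = neither condition met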
#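 Compound: one test concentration per compound; Material: GST-GASC-1 enzyme fragment 2-372; Amount: GASC-1 enzyme at 10 nM final in reaction; Also added: H3K9me3 peptide substrate, Fe(II), 2-oxoglutarate; Technique: LANCE TR-FRET; Times: 30 min demethylation and 1 h detection at room temperature.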
# T cruzi growth-2: blocks T. cruzi growth in NIH3T3 host cells. shares compounds with T cruzi growth-1. T. cruzi beta-gal in NIH3T3, GalScreen luminescence, 90 h. inhibition, % at 8.35 µM. hit rate 72% among 5,600. AID 651739;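 active = mean replicate inhibition above about 95% and at least 55% of replicates individually reaching it, limit read from the data; inconclusive = only one of the two criteria is met; inactive = neither criterion is met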
# T cruzi growth-3: blocks T. cruzi growth in NIH3T3 host cells | AID 651740 | hit rate 21% among 5,600 | inhibition, % at 2.09 µM | T. cruzi beta-gal in NIH3T3, GalScreen luminescence, 90 h | shares compounds with T cruzi growth-1;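 active = mean inhibition above about 95%, with at least 55% of replicates also reaching it, limit read from the data; inconclusive = meets just one of the two conditions; inactive = meets neither condition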;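 note: plate controls were neutral control median for no effect and positive control median for full effect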
# 3T3 cytotox: NIH/3T3 (mouse) viability loss | hit rate 14% among 5,600 | AID 651742 | shares compounds with T cruzi growth-1 | NIH/3T3 viability, CellTiter-Glo ATP luminescence, 90 h | cytotoxicity (signal decrease), % at 8.35 µM;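 active = mean signal decrease across replicates above about 35% based on untreated-well scatter, with enough replicates individually passing, limit read from the data; inconclusive = no rule stated though some were filed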;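 note: 0% = median of neutral control wells and 100% = median of positive control wells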
# 3T3 cytotox 2: NIH/3T3 (mouse) viability loss. AID 651744. NIH/3T3 viability, CellTiter-Glo ATP luminescence, 90 h. shares compounds with T cruzi growth-1. inhibition, % at 24.9 µM. hit rate 56% among 5,600;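 active = mean loss of cell viability signal at or above a set limit, and enough replicates individually reaching it; inconclusive = meets only the mean limit or only the replicate share; inactive = meets neither condition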;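 note: 0% = median of neutral control wells and 100% = median of positive control wells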
# Numbers without * were called inactive; ? = inconclusive; / = not tested or not shown.
SMILES,T cruzi growth-1,IDH1 R132H inh,GASC1 inh,T cruzi growth-2,T cruzi growth-3,3T3 cytotox,3T3 cytotox 2
CC(C)(CO)NCC(O)COc1ccccc1Cl (stereo unspecified),/,4,/,/,/,/,/
O=[N+]([O-])c1ccccc1/C=C/CN1CCN(CCO)CC1,/,-1,/,/,/,/,/
C[C@@H]1CCCCO[C@@H](CN(C)S(=O)(=O)c2ccc(Cl)cc2)[C@@H](C)CN([C@H](C)CO)C(=O)c2cc(NS(=O)(=O)c3cccs3)ccc2O1,69,/,-2,/,/,/,/
C[C@@H]1CN([C@H](C)CO)C(=O)Cc2cc(NC(=O)Cc3ccccc3)ccc2O[C@H]1CN(C)Cc1ccc2c(c1)OCO2,12,1,-1,/,/,/,/
CC1(C)[C@H](O)CC[C@@]2(C)[C@@H]3CC[C@](C)(C(O)CO)CC3=CC[C@H]12 (stereo partly specified),/,0,/,/,/,/,/
CCc1csc(N2[C@H](C#N)[C@@H](c3ccc(-c4ccc(F)cc4)cc3)[C@H]2CO)n1,106*,/,-2,106*,99*,0,?
Cc1nnc(SCC(=O)Nc2cc(Cl)c(Cl)cc2Cl)s1,/,0,/,/,/,/,/
C[C@H]1CN([C@@H](C)CO)S(=O)(=O)c2ccc(C#Cc3ccccn3)cc2O[C@@H]1CN(C)Cc1ccc(F)cc1,130*,-1,-19,96*,79,42*,85*
C[C@H]1CCCCO[C@@H](CN(C)Cc2ccc(C(F)(F)F)cc2)[C@@H](C)CN([C@@H](C)CO)C(=O)c2cc(NC(=O)C3CCCCC3)ccc2O1,?,/,-1,98*,95,23,26*
CN1c2ccc(-c3cccc(C#N)c3)cc2[C@H]2[C@H](CCN2C(=O)Cc2ccccn2)[C@H]1CO,102*,/,2,107*,61,6,16
C[C@@H]1CCCCO[C@H](CN(C)C(=O)Nc2cccc3ccccc23)[C@H](C)CN([C@H](C)CO)C(=O)c2cc(NS(=O)(=O)c3ccc(F)cc3)ccc2O1,105*,/,11,106*,73,9,5
COCC(=O)N1CC[C@H]2[C@@H]1c1cc(-c3ccccc3)ccc1N(C)[C@H]2CO,71,/,1,/,/,/,/
C[C@@H]1CN([C@H](C)CO)C(=O)c2cccc(NC(=O)c3ccncc3)c2O[C@@H]1CN(C)Cc1ccncc1,24,9,4,/,/,/,/
OC(COc1ccccc1F)Cn1cnc2ccccc21 (stereo unspecified),/,0,/,/,/,/,/
CN(C)CC(=O)N1[C@H](C#N)[C@H](c2ccc(C#CC3CCCCC3)cc2)[C@H]1CO,93,/,/,/,/,/,/
O=C(c1cccc(F)c1)N1CCCCN2[C@H](C1)[C@H](c1ccc(-c3ccccc3)cc1)[C@@H]2CO,73,/,-2,/,/,/,/
CCc1csc(N2[C@H](CO)[C@@H](c3ccc(C4=CCCC4)cc3)[C@@H]2C#N)n1,92,/,-2,/,/,/,/
O=C(CSc1nnc(-c2ccccc2O)n1-c1ccccc1)Nc1ccc(N2CCOCC2)cc1,/,1,/,/,/,/,/
C[C@@H]1CN([C@@H](C)CO)C(=O)c2cc(NS(=O)(=O)c3ccc(F)cc3)ccc2O[C@@H]1CN(C)Cc1ccc(Cl)c(Cl)c1,101*,0,-1,99*,35,?,107*
C[C@@H]1CN([C@@H](C)CO)C(=O)c2cc(C#Cc3ccccc3)cnc2O[C@H]1CN(C)S(=O)(=O)c1ccccc1F,90,0,/,/,/,/,/
C[C@@H]1CN([C@H](C)CO)S(=O)(=O)c2ccc(-c3ccncc3)cc2O[C@H]1CN(C)Cc1cncnc1,107*,0,-2,97*,93,14,53*
COc1ccc(CNC(=O)Nc2ncc([N+](=O)[O-])s2)cc1,/,1,/,/,/,/,/
COc1ccc(CN(C)C[C@H]2OCCCC[C@@H](C)Oc3ccc(NC(=O)Nc4cccc5ccccc45)cc3C(=O)N([C@@H](C)CO)C[C@@H]2C)cc1,?,/,8,97*,101*,41*,103*
CCC(Sc1nnc2c(n1)[nH]c1ccccc12)C(=O)Nc1cccc2ccccc12 (stereo unspecified),/,0,/,/,/,/,/
Cn1c(SCC(=O)Nc2ccc(Cl)c(Cl)c2)nnc1-c1ccc(Cl)c(Cl)c1,/,0,/,/,/,/,/
SMILES,T cruzi growth-1,IDH1 R132H inh,GASC1 inh,T cruzi growth-2,T cruzi growth-3,3T3 cytotox,3T3 cytotox 2
CCc1cnc(N2[C@@H](C#N)[C@H](c3ccc(-c4cccc(F)c4)cc3)[C@@H]2CO)s1,83,/,-2,/,/,/,/
C[C@H]1CCCCO[C@H](CN(C)Cc2ccc(C(F)(F)F)cc2)[C@@H](C)CN([C@@H](C)CO)C(=O)c2cc(NC(=O)c3ccncc3)ccc2O1,98*,/,0,103*,31,3,106*
Cc1ccc(S(=O)(=O)N(C)C[C@@H]2Oc3cc(Br)ccc3S(=O)(=O)N([C@@H](C)CO)C[C@H]2C)cc1,/,-2,-2,/,/,/,/
CCOC(=O)c1c(NC(=O)COc2cccc(Cl)c2)sc(C)c1C,/,0,/,/,/,/,/
CC(C)(C)C(=O)CSc1nnc(-c2ccco2)o1,/,1,/,/,/,/,/
CN(C)CC(=O)N1[C@H](C#N)[C@@H](c2ccc(C#CC3CCCCC3)cc2)[C@@H]1CO,72,/,-1,/,/,/,/
Cc1sc2ncnc(SCC(=O)NCc3ccccc3)c2c1C,/,0,/,/,/,/,/
O=C(CSc1nc2ccccc2c(=O)n1-c1ccccc1)Nc1ccc(F)c(Cl)c1,/,0,/,/,/,/,/
CCc1cnc(N2[C@H](C#N)[C@@H](c3ccc(C#CC(C)C)cc3)[C@H]2CO)s1,83,/,-1,/,/,/,/
Cc1cc(Cl)c(S(=O)(=O)N2CCCCC2)cc1OCC(N)=O,/,0,/,/,/,/,/
Cc1cc(C(=O)Nc2cccc3c2O[C@@H](CN(C)Cc2ccc(C(=O)O)cc2)[C@@H](C)CN([C@H](C)CO)C3=O)n(C)n1,/,1,0,/,/,/,/
O=C(O)c1c(O)cc(OC2OC(CO)C(O)C(O)C2O)cc1/C=C/c1ccccc1 (stereo unspecified),/,-1,/,/,/,/,/
Cc1cccc(-c2ccc([C@H]3[C@H](CO)N4CCCCN(Cc5cccnc5)C[C@@H]34)cc2)c1,104*,/,/,106*,68,22,101*
COCC(=O)N[C@@H]1CC[C@@H](CC(=O)NCc2ccccc2OC)O[C@@H]1CO,40,0,0,/,/,/,/
C[C@@H]1CN([C@H](C)CO)S(=O)(=O)c2ccc(C#C[C@@H](C)O)cc2O[C@H]1CN(C)Cc1ccncc1,104*,/,0,95*,36,15,14
COc1ccc(-c2ccc3c(c2)[C@H]2[C@H](CCN2C(=O)c2cnccn2)[C@H](CO)N3)cc1,108*,/,-1,105*,112*,-4,-19
C[C@@H]1CN([C@@H](C)CO)S(=O)(=O)c2ccc(C#Cc3ccccn3)cc2O[C@H]1CN(C)Cc1cccc(F)c1,120*,0,-13,97*,94,19,-54
